Measured values reported in ChEMBL document CHEMBL4602632, “Synthesis and anti-Mycobacterium tuberculosis activity of imide-β-carboline and carbomethoxy-β-carboline derivatives” (Eur J Med Chem, 2020).
Converted amounts (≈) assume the structure as drawn.

Assays:
Type in all cases: functional
[1] = system: Mycobacterium tuberculosis; experiment: Antimycobacterial activity against Mycobacterium tuberculosis 71A harbouring KatG Ser315Thr mutant and wild type InhA assessed as reduction in bacterial growth incubated for 7 days by resazurin dye based assay
Summary of the method: (§1)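 REMA broth microdilution: DMSO stocks diluted in 7H9-OADC, standardized inoculum added, final 0.98 to 250 μg/mL; 7 days at 35 °C in normal atmosphere, then 0.01% resazurin and a further 24 h at 35 °C. Read visually. MIC is the lowest concentration preventing the blue-to-pink change. Three independent assays on different days; isoniazid reference, medium, sterility and growth ±2.5% DMSO controls.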

[2] = system: Mycobacterium tuberculosis; experiment: Antimycobacterial activity against Mycobacterium tuberculosis 3614 harbouring wild type KatG and InhA Ile21Thr mutant assessed as reduction in bacterial growth incubated for 7 days by resazurin dye based assay; summary of the method: as §1
[3] = system: Mycobacterium tuberculosis; experiment: Antimycobacterial activity against Mycobacterium tuberculosis BRF16 harbouring KatG Ser315Thr mutant and wild type InhA assessed as reduction in bacterial growth incubated for 7 days by resazurin dye based assay; summary of the method: as §1
[4] = system: Mycobacterium tuberculosis; experiment: Antimycobacterial activity against Mycobacterium tuberculosis BRF57 harbouring KatG Ser315Thr mutant and wild type InhA assessed as reduction in bacterial growth incubated for 7 days by resazurin dye based assay; summary of the method: as §1
[5] = system: Mycobacterium tuberculosis; experiment: Antimycobacterial activity against Mycobacterium tuberculosis BRF45 harbouring KatG Ser315Thr mutant and wild type InhA assessed as reduction in bacterial growth incubated for 7 days by resazurin dye based assay; summary of the method: as §1
[6] = system: Mycobacterium tuberculosis; experiment: Antimycobacterial activity against Mycobacterium tuberculosis 19 harbouring KatG Ser315Thr mutant and wild type InhA assessed as reduction in bacterial growth incubated for 7 days by resazurin dye based assay; summary of the method: as §1
[7] = system: Mycobacterium tuberculosis; experiment: Antimycobacterial activity against Mycobacterium tuberculosis BRF14 harbouring KatG Ser315Thr mutant and wild type InhA assessed as reduction in bacterial growth incubated for 7 days by resazurin dye based assay; summary of the method: as §1
[8] = system: Mycobacterium tuberculosis; experiment: Antimycobacterial activity against Mycobacterium tuberculosis 73A harbouring KatG Ser315Thr mutant and wild type InhA assessed as reduction in bacterial growth incubated for 7 days by resazurin dye based assay; summary of the method: as §1
[9] = system: Mycobacterium tuberculosis; experiment: Antimycobacterial activity against Mycobacterium tuberculosis 91 harbouring KatG Ser315Thr mutant and wild type InhA assessed as reduction in bacterial growth incubated for 7 days by resazurin dye based assay; summary of the method: as §1

Compound	MIC [1]	MIC [2]	MIC [3]	MIC [4]	MIC [5]	MIC [6]	MIC [7]	MIC [8]	MIC [9]
O=C(NN1C(=O)c2ccccc2C1=O)c1cc2c([nH]c3ccccc32)c(-c2cccc([N+](=O)[O-])c2)n1	>523.99 µM	261.99 µM (≈ 125 µg/mL)	261.99 µM	>523.99 µM	261.99 µM (≈ 125 µg/mL)	261.99 µM (≈ 125 µg/mL)	523.99 µM (≈ 250 µg/mL)	261.99 µM (≈ 125 µg/mL)	>523.99 µM
NNC(=O)c1ccncc1 [ISONIAZID]	4 µM (≈ 0.549 µg/mL)	4 µM (≈ 0.549 µg/mL)	8 µM	4 µM (≈ 0.549 µg/mL)	4 µM (≈ 0.549 µg/mL)	2 µM (≈ 0.274 µg/mL)	8 µM (≈ 1.1 µg/mL)	4 µM (≈ 0.549 µg/mL)	2 µM (≈ 0.274 µg/mL)
O=C(NN1C(=O)c2ccccc2C1=O)c1cc2c([nH]c3ccccc32)c(-c2ccccc2)n1	289.27 µM (≈ 125 µg/mL)	144.64 µM (≈ 62.5 µg/mL)	289.27 µM	289.27 µM (≈ 125 µg/mL)	144.64 µM (≈ 62.5 µg/mL)	144.64 µM (≈ 62.5 µg/mL)	289.27 µM (≈ 125 µg/mL)	144.64 µM (≈ 62.5 µg/mL)	289.27 µM (≈ 125 µg/mL)
COC(=O)c1cc2c([nH]c3ccccc32)c(-c2ccc(N(C)C)cc2)n1	>724.32 µM	90.54 µM (≈ 31.3 µg/mL)	362.16 µM	362.16 µM (≈ 125 µg/mL)	90.54 µM (≈ 31.3 µg/mL)	90.55 µM (≈ 31.3 µg/mL)	724.32 µM (≈ 250 µg/mL)	90.54 µM (≈ 31.3 µg/mL)	180.36 µM (≈ 62.3 µg/mL)
O=C(NN1C(=O)CCC1=O)c1cc2c([nH]c3ccccc32)c(-c2ccc(F)cc2)n1	310.86 µM (≈ 125 µg/mL)	155.43 µM (≈ 62.5 µg/mL)	62.5 µg/mL	310.86 µM (≈ 125 µg/mL)	77.72 µM (≈ 31.3 µg/mL)	155.43 µM (≈ 62.5 µg/mL)	310.86 µM (≈ 125 µg/mL)	77.72 µM (≈ 31.3 µg/mL)	310.86 µM (≈ 125 µg/mL)
O=C(NN1C(=O)c2ccccc2C1=O)c1cc2c([nH]c3ccccc32)c(-c2ccc(F)cc2)n1	277.71 µM (≈ 125 µg/mL)	138.85 µM (≈ 62.5 µg/mL)	138.85 µM	277.71 µM (≈ 125 µg/mL)	138.85 µM (≈ 62.5 µg/mL)	138.85 µM (≈ 62.5 µg/mL)	138.85 µM (≈ 62.5 µg/mL)	138.85 µM (≈ 62.5 µg/mL)	277.71 µM (≈ 125 µg/mL)
